Source: ChEMBL document CHEMBL1949606, “Carbonic anhydrase VII is S-glutathionylated without loss of catalytic activity and affinity for sulfonamide inhibitors” (Bioorg Med Chem Lett, 2012)
Values belong to the molecule of their own block, whether it stands above or below them.

Assays:
Homo sapiens [1] = organism: Homo sapiens; assay: Activity of human recombinant carbonic anhydrase 7 C183S/C217S mutant
[2] = Inhibition of human recombinant carbonic anhydrase 7 C183S/C217S mutant using carbon-dioxide as substrate preincubated for 10 mins prior to substrate addition by […]
Summary of the method: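 Stopped-flow CO2 hydration by Khalifah's method: 0.2 mM phenol red read at 557 nm, 10 mM HEPES pH 7.5, 0.1 M Na2SO4, CO2 1.7–17 mM, initial rates over 10–100 s. Enzyme preincubated 10 min at room temperature with at least 7 inhibitor concentrations, from 10 mM DMSO-water stock diluted down to 1 nM. Triplicates; Ki by non-linear least-squares fitting.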

[3] = Inhibition of human recombinant carbonic anhydrase 7 C183S/C217S mutant hydrolysis activity using 4-nitrophenyl acetate as substrate preincubated for 10 mins prior to substrate addition by […]
Summary of the method: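 Esterase assay with 4-nitrophenyl acetate dissolved in acetonitrile (final MeCN 5%). Buffer: 10 mM HEPES/10 mM Tris pH 7.4 with 0.1 M Na2SO4; enzyme 0.10–5.0 µM. […] Spontaneous hydrolysis subtracted.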

[4] = Inhibition of human recombinant carbonic anhydrase 7 C183S/C217S mutant phosphatase activity using 4-nitrophenyl phosphate as substrate preincubated for 10 mins prior to substrate addition by […]
Summary of the method: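 Phosphatase assay with 4-nitrophenyl phosphate at 0.08–5 mM, 25 °C, 4-nitrophenol release read at 405 nm. Buffer: 10 mM HEPES/10 mM Tris pH 7.4 with 0.1 M Na2SO4. Spontaneous hydrolysis subtracted.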

Homo sapiens [5] = organism: Homo sapiens; assay: Ratio of Kcat to Km for human recombinant carbonic anhydrase 7 C183S/C217S mutant
[6] = substrate: O=[N+]([O-])c1ccc(OP(=O)(O)O)cc1; assay: (§1) Ratio of Kcat to Km for human recombinant carbonic anhydrase 3
[7] = substrate: CC(=O)Oc1ccc([N+](=O)[O-])cc1; assay: as §1
[8] = substrate: O=[N+]([O-])c1ccc(OP(=O)(O)O)cc1; assay: (§2) Activity of human recombinant carbonic anhydrase 3
[9] = substrate: CC(=O)Oc1ccc([N+](=O)[O-])cc1; assay: as §2
[10] = substrate: O=[N+]([O-])c1ccc(OP(=O)(O)O)cc1; assay: Ratio of Kcat to Km for S-glutathionylated form of human recombinant carbonic anhydrase 7
[11] = substrate: O=[N+]([O-])c1ccc(OP(=O)(O)O)cc1; assay: (§3) Activity of human recombinant carbonic anhydrase 7
[12] = substrate: CC(=O)Oc1ccc([N+](=O)[O-])cc1; assay: as §3
[13] = substrate: O=[N+]([O-])c1ccc(OP(=O)(O)O)cc1; assay: (§4) Activity of S-glutathionylated form of human recombinant carbonic anhydrase 7
[14] = substrate: CC(=O)Oc1ccc([N+](=O)[O-])cc1; assay: as §4
[15] = substrate: O=[N+]([O-])c1ccc(OP(=O)(O)O)cc1; assay: Ratio of Kcat to Km for human recombinant carbonic anhydrase 7

Molecule: CC(=O)Nc1nnc(S(N)(=O)=O)s1 [ACETAZOLAMIDE]
- Ki [2]: 3 nM
- IC50 [3]: 170 nM
- IC50 [4]: 2910 nM

B1: Carbonic anhydrase 3 (Homo sapiens), P07451 (protein)
chain: MAKEWGYASHNGPDHWHELFPNAKGENQSPVELHTKDIRHDPSLQPWSVSYDGGSAKTILNNGKTCRVVFDDTYDRSMLRGGPLPGPYRLRQFHLHWGSSDDHGSEHTVDGVKYAAELHLVHWNPKYNTFKEALKQRDGIAVIGIFLKIGHENGEFQIFLDALDKIKTKGKEAPFTKFDPSCLFPACRDYWTYQGSFTTPPCEECIVWLLLKEPMTVSSDQMAKLRSLLSSAENEPPVPLVSNWRPPQPINNRVVRASFK
- kcat/Km [6]: 45.3 M⁻¹ s⁻¹
- kcat/Km [7]: 139 M⁻¹ s⁻¹
- Km [8]: 1340 µM
- Km [9]: 1230 µM

B2: Carbonic anhydrase 7 (Homo sapiens), P43166 (protein)
chain: MTGHHGWGYGQDDGPSHWHKLYPIAQGDRQSPINIISSQAVYSPSLQPLELSYEACMSLSITNNGHSVQVDFNDSDDRTVVTGGPLEGPYRLKQFHFHWGKKHDVGSEHTVDGKSFPSELHLVHWNAKKYSTFGEAASAPDGLAVVGVFLETGDEHPSMNRLTDALYMVRFKGTKAQFSCFNPKCLLPASRHYWTYPGSLTTPPLSESVTWIVLREPICISERQMGKFRSLLFTSEDDERIHMVNNFRPPQPLKGRVVKASFRA
- kcat/Km [10]: 3.04 ×10⁴ /M/s
- Km [11]: 1430 µM
- Km [12]: 750 µM
- Km [13]: 970 µM
- Km [14]: 500 µM
- kcat/Km [15]: 2.89 ×10⁴ /M/s

Results, then the molecule that gave them:

- Km (Homo sapiens [1]): 1060 µM
Molecule: CC(=O)Oc1ccc([N+](=O)[O-])cc1

- kcat/Km (Homo sapiens [5]): 3.03 ×10⁴ /M/s
- Km (Homo sapiens [1]): 2210 µM
Molecule: O=[N+]([O-])c1ccc(OP(=O)(O)O)cc1
